The results in this text go back to ChEMBL document CHEMBL4513216, “Probing the Open Global Health Chemical Diversity Library for Multistage-Active Starting Points for Next-Generation Antimalarials” (ACS Infect Dis, 2020).

This data set is described as follows: Toxicity liver stage against HepG2, at 10uM. Type of data set: cell-based. On the set-up: test concentration 10 uM, cell line HepG2-A16-CD81EGFP. The following applies: human, HepG2-A16-CD81EGFP cells; read-out: INHIBITION
The method in brief:
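Uninfected HepG2-A16-CD81EGFP cells, 3 × 10^3 per well, 1536-well, plated on prespotted compound at 10 μM final, parasite-free screening media added to match infected plates; puromycin 10 μM positive, DMSO 0.5% negative; run in parallel with 48 h PbLuc assay at 37 °C, 5% CO2; viability by CellTiter-Glo luminescence, normalized to controls.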
As to `O=c1c(Cc2ccccc2)c(O)ccn1Cc1ccco1`, the cytotoxicity at 10 µM is 5.01%.
The same measure for `O=C(CSC1CCCC1)N1CCN(C(=O)C2CC2c2cccs2)CC1` (configuration not stated): 4.48%.
The figure for `CCN(CC)CCN1CCO[C@H]2[C@@H](OCc3ccccn3)CC[C@@H]21` is -7.66%.
In the case of `Cc1ccc(CN2CCOC3(CCCN(C(=O)c4ccco4)C3)C2)o1` (configuration not stated), the cytotoxicity at 10 µM was -3.27%.
In the case of `COCCN1C[C@@H]2CN(C(=O)[C@H]3CCCO3)C[C@@H]2C1=O`, the cytotoxicity at 10 µM stood at 5.82%.
As for `CCN(CC)C(=O)c1nnsc1-c1ccc(Cl)cc1`, the cytotoxicity at 10 µM was 2.74%.
The figure for `CCN(Cc1cscn1)CC1(C)Cc2c(N)nc(N)nc2O1` (configuration not stated) is 3.35%; for `Fc1ccc(F)c(CN2CCC(c3cnccn3)CC2)c1` it is -1.61%; for `COC(=O)c1ccc(C)c(N2CCNC2=O)c1` it is 9.81%.
The figure for `CCc1nc(CS(=O)(=O)Cc2noc(C3CC3)n2)cs1` is -7.38%; for `Cc1ccc(C2CSCCN2CCS(C)(=O)=O)cc1` (configuration not stated) it is -8.3%; for `Cc1cn2c(n1)CCC(NC(=O)c1ccc(OCC3CC3)nc1)C2` (configuration not stated) it is -9.47%.
Consider `O=C(CNc1nc(C(F)(F)F)cs1)N1CCc2sccc2C1`, for which the cytotoxicity at 10 µM was 15.1%.
The figure for `Oc1cccc(CNCCC2CCCO2)c1` (configuration not stated) is 4.08%; for `Cc1nn2cccnc2c1C(=O)NCc1ccccc1OC1CCC1` it is -46.4%; for `COc1ccc(N2CCC(NS(=O)(=O)N(C)C(C)C)CC2)cc1` it is 6.62%.
As to `COCCN(C)C(=O)NCCc1coc(-c2ccc(C)cc2)n1`, the cytotoxicity at 10 µM came out at 8.13%.
The same measure for `CC(=O)c1cccc(OC(C)C(=O)Nc2cnn(CCN(C)C)c2)c1` (configuration not stated): 3.45%; for `Cc1ccc(C(NC(=O)CN2CCc3cncnc3C2)C2CC2)cc1` (configuration not stated): 9.31%; for `CCc1nc(CNC2CCN(c3ccc(OC)cc3)CC2)cs1`: -12.8%.
`Cc1cc(C)c(CNC(=O)N2CCNC(=O)C2)c(=O)[nH]1`: the cytotoxicity at 10 µM is -0.535%.
The same measure for `Cc1nc(-c2ccc(NCCc3ccc(O)cc3)nc2)[nH]c(=O)c1C`: 20.5%.
As to `COc1ccccc1N1CCC(CNC(=O)CN2CSCC2=O)C1` (configuration not stated), the cytotoxicity at 10 µM is -1.33%.
The same measure for `Cc1ccoc1CNC(C)c1nnc2n1CCCC2` (configuration not stated): -12.6%; for `Cc1cnc(CNC2CCc3nc(C(C)C)nn3C2)cn1` (configuration not stated): 4.93%.
Turning to `CC(C)c1noc(CN(CCC2CCCCC2)CC(N)=O)n1`, the cytotoxicity at 10 µM came out at 2.94%.
The figure for `CC(=O)N1CCC(CCNC(C)c2cc(F)cc(F)c2)CC1` (configuration not stated) is -0.988%; for `Cc1nc2cc(C(=O)N(CCC#N)CCC#N)ccc2n1C` it is -3.91%.
Take `CCN(C)S(=O)(=O)NCC1(c2cccc(Br)c2)CC1`: the cytotoxicity at 10 µM was determined as 10.7%.
On to `N#CCCN1CCC(=Cc2ccccc2)CC1`, for which the cytotoxicity at 10 µM is -2.75%.
Regarding `CCc1nonc1NC(=O)C(C)Oc1ccccc1F` (configuration not stated), the cytotoxicity at 10 µM turned out to be 12%.
The figure for `C=C(C)CN1CCC(c2n[nH]c(C3CC3)n2)CC1` is -1.92%; for `Cc1nc(NC(=O)C2CCCN(C(N)=O)C2)sc1-c1ccccc1` (configuration not stated) it is 9.31%.
The same measure for `CC(C)(C)[S+]([O-])CCNC(=O)c1cccc2ncccc12` (configuration not stated): -45.1%; for `COc1cccc(CC2CCCN2CCCC#N)c1` (configuration not stated): -43.7%.
The figure for `CN(CC1CCN(CCO)CC1)CC(O)c1ccc(F)cc1` (configuration not stated) is -52.8%; for `O=C(NCC1CCOC1)N1CCN(c2ncccn2)CC1` (configuration not stated) it is -39.8%.
For `Cc1ccc2[nH]c(CN3CC[C@@H](N4CCN(C)CC4)[C@H](O)C3)c(C)c2c1`, the cytotoxicity at 10 µM is -7.34%.
The figure for `COc1ccc(Cc2ncc3c(n2)CN(C(=O)C(C)(C)C)C3)cc1` is -1.1%; for `COc1cc2c(cc1-c1nc3c(cnn3C(C)C3CC3)[nH]1)OCO2` (configuration not stated) it is 4.82%.
On to `CC(C)CC(C)NC1CCN(c2cccc(-c3cscn3)c2)CC1` (configuration not stated), for which the cytotoxicity at 10 µM is -56.8%.
The figure for `CN1C[C@@H](n2cnc(-c3ccccc3)c2-c2ccccn2)C[C@H]1C(=O)O` is 0.322%.
Consider `CS(=O)(=O)CC1CCCN(c2ncnc3c2Cc2ccccc2OC3)C1` (configuration not stated), for which the cytotoxicity at 10 µM is -7.41%.
The same measure for `CSCC[C@@H](CO)Nc1nc(-c2ccccn2)nc2c1c(C)nn2C`: 2.7%; for `O=C(NCc1cccc(F)c1F)c1cc(CN2CCCC(O)C2)on1` (configuration not stated): -45.9%.
As for `CN(C)C(=O)c1ccc(-c2cccc3c2CCNC3)cc1`, the cytotoxicity at 10 µM is -2.31%.
The figure for `CC(C)C1CN(c2cccc(C#N)n2)CCCN1CC1CC1` (configuration not stated) is -6.55%; for `Cc1cc(-c2nn(C)c(Cl)c2CN2CC[C@@](O)(C3CCC3)[C@H](C)C2)no1` it is -7.23%; for `O=C(N1CCCC1)N1CCC(Nc2ccncn2)CC1` it is -42.1%.
`O=C1CC[C@H]2CN(c3ncc(F)cn3)CC[C@H]2N1CCc1ccccc1`: the cytotoxicity at 10 µM was 9.61%.
Take `CCN(CC)C(CNCc1cc(F)cc(F)c1)c1ccco1` (configuration not stated): the cytotoxicity at 10 µM was determined as 5.44%.
The same measure for `Cc1nccn1CCCN1CCCC(c2nccn2C)C1` (configuration not stated): -10.3%.
Regarding `CCN1CC(CN(C)Cc2nc(-c3ccc(C)o3)oc2C)CC1=O` (configuration not stated), the cytotoxicity at 10 µM was 5.88%.
For the compound `O=C(C1CCOC1)N1CCC(OCc2ccccc2)CC1` (configuration not stated), the cytotoxicity at 10 µM came to 3.15%.
For `Cc1ccc(OC2(C(=O)O)CCN(C(=O)c3cccc(F)c3)CC2)cn1`, the cytotoxicity at 10 µM amounted to 2.91%.
The same measure for `CN(Cc1ccncn1)C(=O)CCc1[nH]nc2c1CCCC2`: 3.11%; for `Cc1ccc(OC2(C(=O)O)CCN(C/C=C/c3ccco3)CC2)cn1`: -1.64%.
The figure for `CCNC(=O)[C@@H]1C[C@@H](n2cc(CN(CC)CC)nn2)CN1` is 0.334%; for `CN(C)C1CCCN(C(=O)CCc2csc(N)n2)CC1` (configuration not stated) it is 1.48%.
The same measure for `Fc1ccc2[nH]c(C3CCCN3CCCn3cccn3)nc2c1` (configuration not stated): 0.154%; for `COCCN1CCCC(O)(CN2CCN(c3cc(C)ccn3)CC2)C1=O` (configuration not stated): 0.622%; for `CCCOc1ccc(C(=O)N2C[C@@H](CN3CCCC3)[C@@H](CO)C2)cc1Cl`: -5.84%.
With `COC(=O)CCCC(=O)N1CCCCC1c1ccc(F)cc1` (configuration not stated), the cytotoxicity at 10 µM is -42.7%.
The figure for `Cc1cc(CN(C)c2nc(-c3ccccn3)nc3c2CCNCC3)n[nH]1` is -5.48%; for `CN(c1ncccc1CNC(=O)c1csnn1)C1CCCCC1` it is -9.31%; for `CCN(CC1CCOCC1)C(=O)Cn1ccccc1=O` it is -19.9%.
Regarding `CC(=O)N1CCCCC1c1cc(CO)[nH]n1` (configuration not stated), the cytotoxicity at 10 µM is -0.671%.
With `CCOc1cc(C)nc(N2CCN(C(=O)c3ccncc3)CC2)n1`, the cytotoxicity at 10 µM was 3.12%.
Consider `CCOc1cc(C)nc(N2CCN(C(=O)c3csnn3)CC2)n1`, for which the cytotoxicity at 10 µM came to 2.85%.
In the case of `Cc1cc(C(=O)N2CCCC(c3cc(C(F)(F)F)[nH]n3)C2)on1` (configuration not stated), the cytotoxicity at 10 µM turned out to be 10.5%.
The figure for `Cn1cc(-c2nc(CN3CCc4c(ncn4C)C3)cs2)cn1` is -6.54%.
The same measure for `CCc1ocnc1C(=O)N1CCCC1c1noc(C2CC2)n1` (configuration not stated): -4.45%.
The same measure for `COCC(=O)NC(C)Cc1ccc(Br)cc1` (configuration not stated): -1.01%; for `Clc1snnc1CN1CCCCC1Cn1cccn1` (configuration not stated): -14.8%; for `Cc1nc(C)n(CC2CCCN2CCCOc2ccc(C#N)cc2)n1` (configuration not stated): -8.33%.
Take `CCc1ccc(C(=O)N2CCC(Nc3ccc(C)nn3)CC2)o1`: the cytotoxicity at 10 µM was -11%.
Consider `O=C(c1cnn(-c2ccccc2)n1)N1CCCC(n2cccn2)C1` (configuration not stated), for which the cytotoxicity at 10 µM is 1.13%.
In the case of `CC(C)(C)c1cnc(CN2CCC[C@H]2CO)o1`, the cytotoxicity at 10 µM was -14.8%.
On to `Cc1ccc2oc(C(=O)N3CCCC(c4noc(C)n4)C3)cc2n1` (configuration not stated), for which the cytotoxicity at 10 µM is -3.56%.
Consider `COc1c(CNC(c2nccn2C)C(C)C)c(C)nn1C` (configuration not stated), for which the cytotoxicity at 10 µM is -7.46%.
Take `Cc1nc(C)n(CC2CCCCN2CC(=O)Nc2ccncc2)n1` (configuration not stated): the cytotoxicity at 10 µM is -0.344%.
The figure for `c1ccc(-c2nc(CN3CCc4c(ncn4C4CC4)C3)cs2)cc1` is -8.65%; for `COc1ccc(CN2CCCCC2c2n[nH]cc2-c2cc(C)no2)cc1` (configuration not stated) it is 20.8%; for `CCn1c(CN2CCC(O)(c3ccc4c(c3)OCO4)CC2)cnc1SC` it is 6.96%.
On to `Cc1c(C2CCCN(C(=O)Cc3ccccn3)C2)n2c(nc1=O)CCC2` (configuration not stated), for which the cytotoxicity at 10 µM amounted to 8.39%.
Consider `CO[C@H]1CN(Cc2cccc(C#N)c2)[C@@H]2COC[C@H]12`, for which the cytotoxicity at 10 µM is -5.77%.
The figure for `CC(C)c1noc(CN2CCC(C3CCCCCN3S(C)(=O)=O)CC2)n1` (configuration not stated) is -2.71%; for `CN(C)Cc1nc2c(o1)CN(S(=O)(=O)c1cccs1)C2` it is -112%; for `O=C1[C@H]2CN(CC3CC3)C[C@H]2CN1c1ccsc1` it is 2.88%.
As to `CC(C)Nc1nc2c(cc1C(=O)NCC1CC1)CCN(C)CC2`, the cytotoxicity at 10 µM was -5.72%.
The figure for `Cc1nc(CN2C[C@@H]3CN(C(=O)Cc4ccccn4)C[C@@H]3C2)cs1` is -106%; for `Cc1ccc(CN2CCC3(CC2)CCN(C(=O)c2cccnc2)C3)o1` it is -93.3%.
As to `Cc1ccc(N2CC[C@H]3C[C@@H](C(=O)N4CCOCC4)O[C@H]3C2)nn1`, the cytotoxicity at 10 µM amounted to 4.94%.
The figure for `CC1c2ncc(COc3cccnc3)n2CCN1Cc1cnn(C)c1` (configuration not stated) is -112%; for `O=c1[nH]c2cn(-c3cccc(Cl)c3)c(=O)n2n1Cc1cccc(F)c1` it is 11%; for `Cc1ccccc1SCC(=O)NC1CCC(n2cnnc2)CC1` (configuration not stated) it is -48%.
The figure for `C=c1ccoc1=C1NN=C(CNCCn2cccn2)O1` is -5.02%.
